This passage reports inhibition and fold change (FC) results from ChEMBL document CHEMBL5653631, “A Potent and Selective ULK1 Inhibitor Suppresses Autophagy and Sensitizes Cancer Cells to Nutrient Stress” (iScience, 2018).

The target in assay [1] is Serine/threonine-protein kinase SIK2 (Homo sapiens) (UniProt Q9H0K1). Kind of assay: Inhibition of human recombinant QIK at 15 nM in presence of ATP by radiometric assay relative to control.
Assay [2] has as its target T1, Muscle, skeletal receptor tyrosine-protein kinase (Homo sapiens) (UniProt O15146).
T1 sequence (whole entry): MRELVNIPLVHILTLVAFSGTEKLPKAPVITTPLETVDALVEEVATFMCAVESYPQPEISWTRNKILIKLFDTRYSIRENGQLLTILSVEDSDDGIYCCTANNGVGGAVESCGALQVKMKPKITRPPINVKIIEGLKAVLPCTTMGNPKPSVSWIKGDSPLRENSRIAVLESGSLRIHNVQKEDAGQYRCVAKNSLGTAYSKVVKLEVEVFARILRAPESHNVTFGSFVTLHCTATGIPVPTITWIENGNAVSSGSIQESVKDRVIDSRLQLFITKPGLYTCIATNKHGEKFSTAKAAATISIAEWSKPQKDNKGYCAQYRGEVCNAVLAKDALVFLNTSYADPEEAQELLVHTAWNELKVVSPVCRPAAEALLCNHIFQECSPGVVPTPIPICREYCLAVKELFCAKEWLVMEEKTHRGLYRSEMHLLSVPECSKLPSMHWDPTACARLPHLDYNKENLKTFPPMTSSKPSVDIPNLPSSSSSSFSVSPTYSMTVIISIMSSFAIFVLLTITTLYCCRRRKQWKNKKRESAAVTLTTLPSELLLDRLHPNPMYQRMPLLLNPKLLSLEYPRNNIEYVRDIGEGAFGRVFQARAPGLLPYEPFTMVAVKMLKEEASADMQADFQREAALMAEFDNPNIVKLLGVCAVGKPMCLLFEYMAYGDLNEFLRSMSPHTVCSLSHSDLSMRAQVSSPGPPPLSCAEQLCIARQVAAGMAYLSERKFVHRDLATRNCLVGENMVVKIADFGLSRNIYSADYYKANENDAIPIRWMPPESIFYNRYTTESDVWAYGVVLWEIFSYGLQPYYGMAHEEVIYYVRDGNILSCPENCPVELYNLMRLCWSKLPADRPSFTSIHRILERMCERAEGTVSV
Kind of assay: Inhibition of human recombinant MUSK at 15 nM in presence of ATP by radiometric assay relative to control.

Assay [3] deals with Leukocyte tyrosine kinase receptor (Homo sapiens) (UniProt P29376). Description: Inhibition of human recombinant LTK at 15 nM in presence of ATP by radiometric assay relative to control.
Assay [4] has as its target Tyrosine-protein kinase Tec (Homo sapiens) (UniProt P42680). Kind of assay: Inhibition of human recombinant TEC at 15 nM related to control ULK1.
Assay [5] has as its target Tyrosine-protein kinase receptor UFO (Homo sapiens) (UniProt P30530). Kind of assay: Inhibition of human recombinant AXL at 15 nM in presence of ATP by radiometric assay relative to control. The method in brief:
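Panel of 327 recombinant human kinases, each assayed in vitro by radiometric activity assay in duplicate at a single inhibitor concentration per compound, chosen with reference to its ULK1 inhibition. Activity remaining was expressed as percent of vehicle control, and percent inhibition was calculated as 100 minus percent activity remaining.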

For assay [6], the target named is Calcium/calmodulin-dependent protein kinase type 1 (Homo sapiens) (UniProt Q14012). Description: Inhibition of human recombinant CaMK1a at 15 nM related to control ULK1.
Assay [7] addresses Ephrin type-A receptor 7 (Homo sapiens) (UniProt Q15375). Kind of assay: Inhibition of human recombinant EphA7 at 40 nM related to control ULK1.
For assay [8], the target named is Serine/threonine-protein kinase SIK2 (Homo sapiens) (UniProt Q9H0K1). Kind of assay: Inhibition of human recombinant QIK at 40 nM in presence of ATP by radiometric assay relative to control.
Assay [9] concerns the target G protein-coupled receptor kinase 5 (Homo sapiens) (UniProt P34947). Kind of assay: Inhibition of human recombinant GPRK5 at 500 nM related to control ULK1.
Assay [10] deals with T2, Receptor-interacting serine/threonine-protein kinase 1 (Homo sapiens) (UniProt Q13546).
T2 sequence (whole entry): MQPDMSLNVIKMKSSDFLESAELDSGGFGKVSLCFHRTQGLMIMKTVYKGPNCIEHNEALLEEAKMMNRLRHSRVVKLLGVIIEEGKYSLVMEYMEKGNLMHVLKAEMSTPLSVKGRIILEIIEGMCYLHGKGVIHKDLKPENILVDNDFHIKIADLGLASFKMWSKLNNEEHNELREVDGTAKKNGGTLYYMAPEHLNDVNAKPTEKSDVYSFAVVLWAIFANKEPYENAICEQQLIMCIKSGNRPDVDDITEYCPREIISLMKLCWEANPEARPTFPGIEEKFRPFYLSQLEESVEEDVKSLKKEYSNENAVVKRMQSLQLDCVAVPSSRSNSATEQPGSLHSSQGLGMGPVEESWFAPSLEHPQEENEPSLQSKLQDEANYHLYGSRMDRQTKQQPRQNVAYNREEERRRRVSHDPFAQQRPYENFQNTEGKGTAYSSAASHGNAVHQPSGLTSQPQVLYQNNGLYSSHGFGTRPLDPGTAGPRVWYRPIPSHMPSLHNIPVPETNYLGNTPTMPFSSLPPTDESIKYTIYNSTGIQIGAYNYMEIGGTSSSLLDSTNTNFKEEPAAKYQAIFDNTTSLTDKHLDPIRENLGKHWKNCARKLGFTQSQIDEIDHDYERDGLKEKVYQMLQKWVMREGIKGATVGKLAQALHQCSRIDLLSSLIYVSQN
Description: Inhibition of human recombinant RIPK1 at 500 nM related to control ULK1.

Assay [11] has as its target Serine/threonine-protein kinase MRCK beta (Homo sapiens) (UniProt Q9Y5S2). Description: Inhibition of human recombinant MRCKb at 500 nM in presence of ATP by radiometric assay relative to control.

Each structure is given as a SMILES string.

Serine/threonine-protein kinase SIK2 (Homo sapiens), sequence (Q9H0K1 whole entry, looked up): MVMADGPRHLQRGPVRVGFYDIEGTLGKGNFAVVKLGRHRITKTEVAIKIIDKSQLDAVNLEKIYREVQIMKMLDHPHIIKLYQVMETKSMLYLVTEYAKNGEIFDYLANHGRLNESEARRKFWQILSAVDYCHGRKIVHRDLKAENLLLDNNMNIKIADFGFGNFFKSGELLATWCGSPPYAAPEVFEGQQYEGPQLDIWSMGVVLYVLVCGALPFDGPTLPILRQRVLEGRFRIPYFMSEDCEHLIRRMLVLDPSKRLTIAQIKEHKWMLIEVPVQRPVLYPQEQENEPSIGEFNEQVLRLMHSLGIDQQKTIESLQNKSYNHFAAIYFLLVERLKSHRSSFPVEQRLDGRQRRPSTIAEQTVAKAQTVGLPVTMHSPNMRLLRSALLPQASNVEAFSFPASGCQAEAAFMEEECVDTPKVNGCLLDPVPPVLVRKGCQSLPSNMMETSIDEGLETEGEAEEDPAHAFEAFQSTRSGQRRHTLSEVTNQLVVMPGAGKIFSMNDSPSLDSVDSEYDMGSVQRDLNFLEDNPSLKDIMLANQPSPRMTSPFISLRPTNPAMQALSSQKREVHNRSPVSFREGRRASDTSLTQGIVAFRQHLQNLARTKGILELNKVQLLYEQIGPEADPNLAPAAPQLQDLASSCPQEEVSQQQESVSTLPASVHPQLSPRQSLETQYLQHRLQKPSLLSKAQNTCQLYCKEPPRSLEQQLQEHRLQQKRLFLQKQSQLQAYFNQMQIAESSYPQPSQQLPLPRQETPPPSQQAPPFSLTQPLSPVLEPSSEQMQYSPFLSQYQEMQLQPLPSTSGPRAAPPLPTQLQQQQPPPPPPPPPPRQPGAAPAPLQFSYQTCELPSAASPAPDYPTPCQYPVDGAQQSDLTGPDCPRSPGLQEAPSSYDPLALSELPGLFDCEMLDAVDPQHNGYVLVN
G protein-coupled receptor kinase 5 (Homo sapiens), sequence (P34947 whole entry, looked up): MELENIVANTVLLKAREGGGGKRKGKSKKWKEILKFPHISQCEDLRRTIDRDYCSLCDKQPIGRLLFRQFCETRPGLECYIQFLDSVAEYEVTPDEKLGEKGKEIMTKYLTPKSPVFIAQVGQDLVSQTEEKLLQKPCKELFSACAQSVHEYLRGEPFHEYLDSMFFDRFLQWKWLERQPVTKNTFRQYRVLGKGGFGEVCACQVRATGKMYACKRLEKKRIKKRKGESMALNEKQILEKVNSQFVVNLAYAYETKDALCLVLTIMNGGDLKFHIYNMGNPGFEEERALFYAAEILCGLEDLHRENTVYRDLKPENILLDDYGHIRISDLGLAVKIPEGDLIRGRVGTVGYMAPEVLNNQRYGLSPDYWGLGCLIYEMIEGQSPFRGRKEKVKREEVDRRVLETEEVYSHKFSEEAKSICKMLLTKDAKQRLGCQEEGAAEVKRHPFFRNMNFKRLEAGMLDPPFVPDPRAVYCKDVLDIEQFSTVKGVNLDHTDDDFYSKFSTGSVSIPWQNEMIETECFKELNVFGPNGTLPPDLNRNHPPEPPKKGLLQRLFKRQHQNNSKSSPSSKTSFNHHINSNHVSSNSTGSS
Tyrosine-protein kinase Tec (Homo sapiens), sequence (P42680 whole entry, looked up): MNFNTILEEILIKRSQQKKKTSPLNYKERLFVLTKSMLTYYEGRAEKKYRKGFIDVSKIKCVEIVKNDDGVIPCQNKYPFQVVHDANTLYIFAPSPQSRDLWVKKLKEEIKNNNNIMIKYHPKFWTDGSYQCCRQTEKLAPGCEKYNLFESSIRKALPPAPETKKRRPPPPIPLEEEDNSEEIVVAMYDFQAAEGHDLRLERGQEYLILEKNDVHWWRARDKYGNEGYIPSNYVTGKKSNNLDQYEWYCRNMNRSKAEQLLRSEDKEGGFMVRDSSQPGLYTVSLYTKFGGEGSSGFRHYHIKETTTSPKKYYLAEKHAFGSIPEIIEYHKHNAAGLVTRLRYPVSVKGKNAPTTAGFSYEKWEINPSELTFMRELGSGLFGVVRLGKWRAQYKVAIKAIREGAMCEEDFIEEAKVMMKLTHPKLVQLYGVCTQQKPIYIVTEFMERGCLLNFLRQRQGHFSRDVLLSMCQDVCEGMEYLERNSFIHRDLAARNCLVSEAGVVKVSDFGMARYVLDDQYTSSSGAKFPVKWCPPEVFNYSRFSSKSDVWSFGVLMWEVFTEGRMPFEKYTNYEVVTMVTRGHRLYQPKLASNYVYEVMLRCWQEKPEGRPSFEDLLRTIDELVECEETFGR
Serine/threonine-protein kinase MRCK beta (Homo sapiens), sequence (Q9Y5S2 whole entry): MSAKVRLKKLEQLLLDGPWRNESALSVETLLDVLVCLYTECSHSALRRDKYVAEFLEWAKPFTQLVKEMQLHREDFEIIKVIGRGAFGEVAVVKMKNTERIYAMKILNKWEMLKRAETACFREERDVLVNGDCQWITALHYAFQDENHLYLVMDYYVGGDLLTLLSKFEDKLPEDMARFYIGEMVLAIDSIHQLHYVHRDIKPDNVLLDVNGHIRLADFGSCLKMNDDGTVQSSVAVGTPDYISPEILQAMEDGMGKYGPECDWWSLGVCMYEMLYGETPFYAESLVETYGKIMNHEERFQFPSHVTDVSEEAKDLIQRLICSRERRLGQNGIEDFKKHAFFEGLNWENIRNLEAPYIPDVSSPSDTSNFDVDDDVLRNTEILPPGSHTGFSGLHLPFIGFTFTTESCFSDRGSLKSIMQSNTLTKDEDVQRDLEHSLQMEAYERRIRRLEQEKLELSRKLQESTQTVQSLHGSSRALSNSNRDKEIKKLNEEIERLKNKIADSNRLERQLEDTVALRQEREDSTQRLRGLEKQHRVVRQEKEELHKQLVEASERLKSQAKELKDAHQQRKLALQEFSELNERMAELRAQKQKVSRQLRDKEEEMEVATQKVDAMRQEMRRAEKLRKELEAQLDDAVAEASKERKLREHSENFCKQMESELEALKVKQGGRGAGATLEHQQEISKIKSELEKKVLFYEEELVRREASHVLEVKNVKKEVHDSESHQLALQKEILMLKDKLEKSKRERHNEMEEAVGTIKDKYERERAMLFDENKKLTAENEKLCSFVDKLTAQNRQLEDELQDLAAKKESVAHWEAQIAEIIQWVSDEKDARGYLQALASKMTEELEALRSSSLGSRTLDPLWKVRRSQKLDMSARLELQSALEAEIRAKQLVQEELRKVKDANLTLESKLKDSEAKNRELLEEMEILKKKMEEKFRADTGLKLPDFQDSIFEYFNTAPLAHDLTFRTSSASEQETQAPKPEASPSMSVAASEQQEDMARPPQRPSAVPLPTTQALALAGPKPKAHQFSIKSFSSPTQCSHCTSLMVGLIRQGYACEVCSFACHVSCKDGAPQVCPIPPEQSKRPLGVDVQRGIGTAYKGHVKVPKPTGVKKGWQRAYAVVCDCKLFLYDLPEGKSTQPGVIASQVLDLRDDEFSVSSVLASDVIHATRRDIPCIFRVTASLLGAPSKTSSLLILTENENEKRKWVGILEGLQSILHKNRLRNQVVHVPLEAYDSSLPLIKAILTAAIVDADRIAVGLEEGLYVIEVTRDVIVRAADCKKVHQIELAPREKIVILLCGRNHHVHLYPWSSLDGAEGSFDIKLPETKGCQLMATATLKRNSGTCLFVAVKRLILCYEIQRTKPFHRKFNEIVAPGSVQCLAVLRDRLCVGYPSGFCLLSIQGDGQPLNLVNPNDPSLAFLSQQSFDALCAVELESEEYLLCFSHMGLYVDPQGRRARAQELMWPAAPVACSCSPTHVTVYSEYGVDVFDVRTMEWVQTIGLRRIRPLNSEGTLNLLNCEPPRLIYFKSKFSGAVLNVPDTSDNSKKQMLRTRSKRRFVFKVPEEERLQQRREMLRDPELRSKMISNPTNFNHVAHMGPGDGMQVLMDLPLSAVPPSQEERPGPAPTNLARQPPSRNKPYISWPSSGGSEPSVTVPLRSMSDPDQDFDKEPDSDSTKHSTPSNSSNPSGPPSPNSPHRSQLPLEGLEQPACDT
Calcium/calmodulin-dependent protein kinase type 1 (Homo sapiens), sequence (Q14012 whole entry, looked up): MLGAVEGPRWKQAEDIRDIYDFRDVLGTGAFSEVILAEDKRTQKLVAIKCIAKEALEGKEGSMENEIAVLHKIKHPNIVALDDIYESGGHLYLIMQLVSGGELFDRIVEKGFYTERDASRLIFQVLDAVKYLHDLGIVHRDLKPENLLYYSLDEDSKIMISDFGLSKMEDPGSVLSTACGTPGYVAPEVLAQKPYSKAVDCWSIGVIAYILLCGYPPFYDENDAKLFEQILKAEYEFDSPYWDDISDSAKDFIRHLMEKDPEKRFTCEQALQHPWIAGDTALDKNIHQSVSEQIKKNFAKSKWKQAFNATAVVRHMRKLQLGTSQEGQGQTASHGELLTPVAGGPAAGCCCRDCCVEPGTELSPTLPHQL
Leukocyte tyrosine kinase receptor (Homo sapiens), sequence (P29376 whole entry): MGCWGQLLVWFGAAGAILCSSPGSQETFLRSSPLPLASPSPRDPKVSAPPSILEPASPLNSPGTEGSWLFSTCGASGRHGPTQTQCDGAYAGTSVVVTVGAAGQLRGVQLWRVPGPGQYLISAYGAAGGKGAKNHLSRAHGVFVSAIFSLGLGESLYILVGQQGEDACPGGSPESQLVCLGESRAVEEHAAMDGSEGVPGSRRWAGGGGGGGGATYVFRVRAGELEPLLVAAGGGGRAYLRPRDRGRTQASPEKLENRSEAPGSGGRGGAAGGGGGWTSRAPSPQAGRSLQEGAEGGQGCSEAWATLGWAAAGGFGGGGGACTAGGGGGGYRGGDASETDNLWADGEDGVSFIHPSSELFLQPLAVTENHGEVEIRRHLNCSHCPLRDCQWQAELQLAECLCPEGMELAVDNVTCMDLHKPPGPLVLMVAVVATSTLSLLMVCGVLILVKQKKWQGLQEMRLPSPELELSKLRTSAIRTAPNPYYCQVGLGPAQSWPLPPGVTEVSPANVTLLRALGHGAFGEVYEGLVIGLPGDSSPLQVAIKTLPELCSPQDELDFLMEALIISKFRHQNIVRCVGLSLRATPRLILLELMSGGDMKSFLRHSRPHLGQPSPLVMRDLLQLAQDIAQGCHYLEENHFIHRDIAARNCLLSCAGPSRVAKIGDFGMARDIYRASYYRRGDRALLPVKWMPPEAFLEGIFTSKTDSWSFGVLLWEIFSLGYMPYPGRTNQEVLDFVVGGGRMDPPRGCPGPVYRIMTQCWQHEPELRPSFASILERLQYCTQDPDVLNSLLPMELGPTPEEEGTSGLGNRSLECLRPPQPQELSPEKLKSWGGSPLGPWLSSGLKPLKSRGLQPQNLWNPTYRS

`CC(C)[C@H](NC(=O)c1cc(-c2cnn3cc(-c4ccc(OCCN5CCCCC5)cc4)cnc23)cs1)C(F)(F)F`: the inhibition in [1] amounted to 90%; in [2], 0%; in [3], 0%; in [5], 11%. Further, the fold change (FC) worked out at 0 in assay [4] and 0.08 in [6].

In the case of `O=C(N[C@@H](C1CC1)C(F)(F)F)c1cc(-c2cnn3cc(-c4ccc(F)cc4)cnc23)cs1`, the fold change (FC) in [7] came to 0. Also, the inhibition in assay [8] came to 54%.

Turning to `CNC(=O)c1ccccc1Oc1nc(Nc2cc(OC)c(OC)c(OC)c2)ncc1Br`, the fold change (FC) in assay [9] was found to be 0.01; in [10] it was 0.09. In addition, in [11], the inhibition is 0%.
